Reference: publication PMC5270551 (Biochemistry, 2015)
Where a chain is given by its changes, count along the chain named. Names may count otherwise. Read-outs that look alike come from different tables or passages of the source. Where a SMILES comes first, the peptide text is derived from it. Bridges are numbered along the chain shown (N, C = ends).

Key:
E. coli ATCC 25922 [1] = assay type: cell-based, Escherichia coli; conditions: for log-reduction in CFU/mL: 4 μM peptide
E. coli ATCC 25922 [2] = assay: Morphology imaging by phase-contrast microscopy and SEM; assay type: cell-based, Escherichia coli; conditions: for cells elongated (length 5 μm or greater) / cells exhibiting blebs: 1 × 10^8 CFU/mL, mid-log, 1 h 37 °C
[3] = tested on: Acinetobacter baumannii 17978; assay type: cell-based
[4] = tested on: Pseudomonas aeruginosa PAO1; assay type: cell-based
[5] = tested on: Klebsiella pneumoniae 13883; assay: Morphology imaging of Gram-negative bacteria; assay type: cell-based; conditions: 20 μM peptide, 1 × 10^8 CFU/mL, mid-log, 1 h 37 °C
How it was run: (§1)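 Mid-log bacteria at 1 × 10^8 CFU/mL were exposed to test peptide (20 μM; 40 μM for P. aeruginosa) for 1 h at 37 °C in 10 mM sodium phosphate buffer, pH 7.4, with 1% v/v TSB, then imaged by microscopy for morphology.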

E. coli CFT073 = assay: Morphology imaging of Gram-negative bacteria; assay type: cell-based, Escherichia coli; conditions: 20 μM HD5ox, 1 × 10^8 CFU/mL, mid-log, 1 h 37 °C; R-HD5ox Figure S19
How it was run: as §1

E. coli K-12 = assay: Morphology imaging of Gram-negative bacteria; assay type: cell-based, Escherichia coli; conditions: 20 μM peptide, 1 × 10^8 CFU/mL, mid-log, 1 h 37 °C
How it was run: as §1

E. coli cyto-GFP = assay type: cell-based, Escherichia coli
How it was run: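 An E. coli strain carrying cytoplasmic GFP, in mid-log or stationary phase, was exposed to test peptide across 0–80 μM. Cell length and mean GFP fluorescence intensity (arbitrary units) were taken from fluorescence images, and untreated and treated means were compared by Student's t-test.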

[6] = cited from earlier work

Question: Which results are given for `CC[C@H](C)[C@@H]1NC(=O)[C@H](CCC(=O)O)NC(=O)[C@@H]2CSSC[C@@H]3NC(=O)[C@H](Cc4ccc(O)cc4)NC(=O)[C@@H](NC(=O)[C@@H](NC(=O)[C@H](C)N)[C@@H](C)O)CSSC[C@@H](C(=O)N[C@@H](CCCNC(=N)N)C(=O)O)NC(=O)[C@H](CSSC[C@H](NC(=O)[C@H](CCCNC(=N)N)NC(=O)CNC(=O)[C@H]([C@@H](C)O)NC(=O)[C@H](CCCNC(=N)N)NC3=O)C(=O)N[C@@H](C)C(=O)N[C@@H]([C@@H](C)O)C(=O)N[C@@H](CCCNC(=N)N)C(=O)N[C@@H](CCC(=O)O)C(=O)N[C@@H](CO)C(=O)N[C@@H](CC(C)C)C(=O)N[C@@H](CO)C(=O)NCC(=O)N[C@@H](C(C)C)C(=O)N2)NC(=O)[C@H](CC(C)C)NC(=O)[C@H](CCCNC(=N)N)NC(=O)[C@H](Cc2ccc(O)cc2)NC(=O)[C@H](CC(C)C)NC(=O)[C@H](CCCNC(=N)N)NC(=O)CNC(=O)[C@H](CO)NC1=O` [HD5ox] (H-ATCYCRTGRCATRESLSGVCEISGRLYRLCCR-OH; disulfide 3-31, 5-20, 10-30 (inferred); N-terminus and C-terminus assumed)?
Answer: log-reduction in CFU/mL (E. coli ATCC 25922 [1]; mid-log phase E. coli): ~ 4 fold log-reduction in CFU/mL; log-reduction in CFU/mL (E. coli ATCC 25922 [1]; stationary phase E. coli): ~ 2 fold log-reduction in CFU/mL; log reduction in CFU/mL (E. coli ATCC 25922 [1]; 40 μM peptide, modified AMA conditions, 1 × 10^8 CFU/mL): ≈ 2 fold log reduction in CFU/mL; antibacterial activity in presence of Zn(II) (E. coli ATCC 25922 [1]; 2:1 Zn(II):HD5ox molar ratio): loss of antibacterial activity; HD5ox activity in presence of divalent cations (E. coli ATCC 25922 [1]; Ca(II), Mg(II) and Zn(II) added): blocked HD5ox activity; lethal dose for 99.99% killing, LD99.99 (E. coli ATCC 25922 [1]; E. coli ATCC 25922, 1 × 10^6 CFU/mL, n = 3 (Figure 9C)): 8 µM; cells elongated (length 5 μm or greater) (E. coli ATCC 25922 [2]; 20 μM peptide, n = 212 cells): 2%; cells exhibiting blebs (E. coli ATCC 25922 [2]; 20 μM peptide, n = 212 cells): ~ 17%; bacterial morphology with NaCl (E. coli ATCC 25922 [2]; 40 μM peptide co-treated with 200 mM NaCl): smooth morphology similar to that of the untreated control; bacterial morphology (phase-contrast) (E. coli ATCC 25922 [2]; 2 and 4 μM peptide, mid-log phase, 1 × 10^6 CFU/mL, standard AMA conditions): formation of large bulges; cells elongated (length 5 μm or greater) (E. coli ATCC 25922 [2]; ≥40 μM peptide, n = 203 cells): ≥ 4%; cells exhibiting blebs (E. coli ATCC 25922 [2]; ≥40 μM peptide, n = 203 cells): ~ 30%; bacterial morphology ([3]; 20 μM peptide, 1 × 10^8 CFU/mL, mid-log, 1 h 37 °C): bleb formation, elongation, and clumping; HD5ox concentration at which blebs were displayed ([3]; 17978, 1 h): 10 µM; bacterial morphology ([4]; 40 μM peptide, 1 × 10^8 CFU/mL, mid-log, 1 h 37 °C): bleb formation, elongation, and clumping; HD5ox concentration at which blebs were observed (only at this concentration) ([4]; PAO1, 1 h): 40 µM; bacterial morphology [5]: bleb formation, elongation, and clumping; bacterial morphology (E. coli CFT073): bleb formation, elongation, and clumping; bacterial morphology (E. coli K-12): bleb formation, elongation, and clumping; mean cell length after treatment (E. coli cyto-GFP; mid-log phase, increasing HD5ox (0–80 μM), from 2.8 ± 0.8 μm without peptide): 3.4 ± 1.0 μm; mean GFP fluorescence intensity after treatment (E. coli cyto-GFP; mid-log phase, increasing HD5ox (0–80 μM), from 155 ± 48 units without peptide): 93 ± 47 units; mean cell length after treatment (E. coli cyto-GFP; stationary phase, from 3.0 ± 0.8 μm without peptide): 2.9 ± 0.7 μm; mean GFP fluorescence intensity after treatment (E. coli cyto-GFP; stationary phase, from 112 ± 38 units without peptide): 139 ± 53 units; oligomeric form at neutral pH [6]: tetramers

B1: HD5-TE: Linear form of human α-defensin 5 (iodoacetamide-capped) (peptide, UniProt Q01523 20-94, looked up)
Defensin alpha 5: ESLQERADEATTQKQSGEDNQDLAISFAGNGLSALRTSGSQARATCYCRTGRCATRESLSGVCEISGRLYRLCCR
modifications: Defensin-5 cysteines carbamidomethylated
Question: Which “log reduction of CFU/mL” value (E. coli ATCC 25922 [1]; 16 μM peptide) does the source give for B1 here?
Answer: 2 fold log reduction of CFU/mL

B2: R-HD5[R9K]: rhodamine-HD5 conjugate, fluorophore positioned at R9K mutation site (conjugate, UniProt Q01523 20-94, looked up, variant R9K)
Defensin alpha 5: B1 Defensin alpha 5 with R52K
modifications: Defensin-5 rhodamine label at K9
Question: For B2, which “antimicrobial activity against E. coli (in words)” value (E. coli ATCC 25922 [1]; AMA assay) is on record?
Answer: active against E. coli
